Assay results: ChEMBL document CHEMBL4814000, “Discovery of β-carboline-(phenylsulfonyl)furoxan hybrids as potential anti-breast cancer agents” (Bioorg Med Chem Lett, 2021)
Calls of active or inactive are those of the source. The calls are words filed in the database; no cut-off is given here.

What was measured:
MCF7 = experiment: Antiproliferative activity against human MCF7 cells assessed as reduction in cell viability incubated for 72 hrs by CCK-8 assay; type: functional, cell-based; details: MCF7, 72 h
Procedure, shortened: (§1)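 CCK-8 viability assay on MCF-7 or MDA-MB-231 cells after 72 h compound exposure; IC50 taken as half inhibitory concentration, reported as mean ± SD of three independent experiments.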

MDA-MB-231 = experiment: Antiproliferative activity against human MDA-MB-231 cells assessed as reduction in cell viability incubated for 72 hrs by CCK-8 assay; type: functional, cell-based; details: MDA-MB-231, 72 h; procedure, shortened: as §1
[1] = Nitric oxide releasing activity assessed as amount of NO release measured up to 24 hrs by Griess assay; type: functional; details: time hrs <=24
Procedure, shortened: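 Griess assay measuring NO released by compounds in vitro over time; values are averages of three independent experiments.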

Structure (SMILES)	IC50 (MCF7) [µM]	IC50 (MDA-MB-231) [µM]	Activity [1]
O=S(=O)(c1ccccc1)c1no[n+]([O-])c1S(=O)(=O)c1ccccc1	3.92	4.84	–
COc1ccc(-c2nc(C(=O)NCCOc3no[n+]([O-])c3S(=O)(=O)c3ccccc3)cc3c2[nH]c2ccccc23)cc1	1.45	0.87	Active
O=C(O)c1cc2c(cn1)[nH]c1ccccc12	> 30	> 30	–
O=C(c1cc2c(cn1)[nH]c1ccccc12)N1CCN(CCOc2no[n+]([O-])c2S(=O)(=O)c2ccccc2)CC1	8.28	6.83	–
COc1ccc(-c2nc(C(=O)OCCOCCOc3no[n+]([O-])c3S(=O)(=O)c3ccccc3)cc3c2[nH]c2ccccc23)cc1	3.92	2.53	–
COc1ccc(-c2nc(C(=O)NCC(C)Oc3no[n+]([O-])c3S(=O)(=O)c3ccccc3)cc3c2[nH]c2ccccc23)cc1 (centres undefined)	1.56	2.27	Active
Cc1nc(C(=O)OCC#CCOc2no[n+]([O-])c2S(=O)(=O)c2ccccc2)cc2c1[nH]c1ccccc12	8.86	6.91	–
COc1ccc(-c2nc(C(=O)OCCCOc3no[n+]([O-])c3S(=O)(=O)c3ccccc3)cc3c2[nH]c2ccccc23)cc1	3.49	2.86	–
COc1ccc2c(c1)[nH]c1c(C)nccc12 [HARMINE]	16.9	21.9	–
COc1cccc2c1C(=O)c1c(O)c3c(c(O)c1C2=O)C[C@@](O)(C(=O)CO)C[C@@H]3O[C@H]1C[C@H](N)[C@H](O)[C@H](C)O1 [DOXORUBICIN]	–	2.86	–
COc1ccc(-c2nc(C(=O)OCCOc3no[n+]([O-])c3S(=O)(=O)c3ccccc3)cc3c2[nH]c2ccccc23)cc1	4.8	3.59	Active
Cc1nc(C(=O)NCCCOc2no[n+]([O-])c2S(=O)(=O)c2ccccc2)cc2c1[nH]c1ccccc12	2.97	1.62	–
Cc1nc(C(=O)N2CCN(CCOc3no[n+]([O-])c3S(=O)(=O)c3ccccc3)CC2)cc2c1[nH]c1ccccc12	3.29	3.47	–
Cc1nc(C(=O)O)cc2c1[nH]c1ccccc12 [HARMAN-3-CARBOXYLIC ACID]	19.2	22.6	–
COc1ccc(-c2nc(C(=O)OCC#CCOc3no[n+]([O-])c3S(=O)(=O)c3ccccc3)cc3c2[nH]c2ccccc23)cc1	2.35	1.16	–
COc1ccc(-c2nc(C(=O)O)cc3c2[nH]c2ccccc23)cc1	14.3	12.6	–
Cc1nc(C(=O)NCCOc2no[n+]([O-])c2S(=O)(=O)c2ccccc2)cc2c1[nH]c1ccccc12	4.96	3.84	–
Cc1nc(C(=O)NCC(C)Oc2no[n+]([O-])c2S(=O)(=O)c2ccccc2)cc2c1[nH]c1ccccc12 (centres undefined)	3.8	2.2	–
COc1ccc(-c2nc(C(=O)N3CCN(CCOc4no[n+]([O-])c4S(=O)(=O)c4ccccc4)CC3)cc3c2[nH]c2ccccc23)cc1	1.33	0.92	Active

The next lines start with results.

IC50 (MCF7) [µM]	IC50 (MDA-MB-231) [µM]	Structure (SMILES)	Activity [1]
2.92	4.26	COc1ccc(-c2nc(C(=O)OCCCCOc3no[n+]([O-])c3S(=O)(=O)c3ccccc3)cc3c2[nH]c2ccccc23)cc1	–
19	15.8	O=C(OCCOCCOc1no[n+]([O-])c1S(=O)(=O)c1ccccc1)c1cc2c(cn1)[nH]c1ccccc12	–
5.27	5.89	O=C(OCC#CCOc1no[n+]([O-])c1S(=O)(=O)c1ccccc1)c1cc2c(cn1)[nH]c1ccccc12	–
13.7	8.87	O=C(OCCCCCCOc1no[n+]([O-])c1S(=O)(=O)c1ccccc1)c1cc2c(cn1)[nH]c1ccccc12	–
4.88	2.24	Cc1nc(C(=O)OCCCOc2no[n+]([O-])c2S(=O)(=O)c2ccccc2)cc2c1[nH]c1ccccc12	–
4.64	7.5	O=C(NCCCOc1no[n+]([O-])c1S(=O)(=O)c1ccccc1)c1cc2c(cn1)[nH]c1ccccc12	–
9.57	12.5	O=C(OCCCCOc1no[n+]([O-])c1S(=O)(=O)c1ccccc1)c1cc2c(cn1)[nH]c1ccccc12	–
5.36	2.98	COc1ccc(-c2nc(C(=O)OCCCCCCOc3no[n+]([O-])c3S(=O)(=O)c3ccccc3)cc3c2[nH]c2ccccc23)cc1	Active
6.94	5.97	CC(CNC(=O)c1cc2c(cn1)[nH]c1ccccc12)Oc1no[n+]([O-])c1S(=O)(=O)c1ccccc1 (centres undefined)	–
7.53	6.75	O=C(NCCOc1no[n+]([O-])c1S(=O)(=O)c1ccccc1)c1cc2c(cn1)[nH]c1ccccc12	–
4.64	7.96	O=C(OCCCOc1no[n+]([O-])c1S(=O)(=O)c1ccccc1)c1cc2c(cn1)[nH]c1ccccc12	–
11.5	9.56	O=C(OCCOc1no[n+]([O-])c1S(=O)(=O)c1ccccc1)c1cc2c(cn1)[nH]c1ccccc12	–
5.89	7.67	Cc1nc(C(=O)OCCOCCOc2no[n+]([O-])c2S(=O)(=O)c2ccccc2)cc2c1[nH]c1ccccc12	–
4.58	7.46	Cc1nc(C(=O)OCCOc2no[n+]([O-])c2S(=O)(=O)c2ccccc2)cc2c1[nH]c1ccccc12	–
4.28	4.54	Cc1nc(C(=O)OCCCCOc2no[n+]([O-])c2S(=O)(=O)c2ccccc2)cc2c1[nH]c1ccccc12	–
6.85	5.75	Cc1nc(C(=O)OCCCCCCOc2no[n+]([O-])c2S(=O)(=O)c2ccccc2)cc2c1[nH]c1ccccc12	–
